What was measured:
PC-3 [1] = experiment: Antimigratory activity against human PC3 prostate cancer cell line at 100 nM after 12h; assay type: functional; details: PC-3, 12 h
Summary of the method: (§1)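 Computer-assisted videomicroscopy tracking of living cultured cells, one image every 4 min over 24 h; migration scored as maximum relative distance from origin (MRDO) per cell, read at 12 or 22 h with compound at 100 nM or without (control). Control normalized to 0%. Triplicate analyses, 121–184 cells per condition; mean ± standard error.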

PC-3 [2] = experiment: Cytotoxicity against human PC3 prostate cancer cell line; assay type: functional, cell-based
Summary of the method: (§2)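 Colorimetric MTT assay on cultured human cancer cells after 3 days of continuous drug exposure. IC50 is the concentration that reduces overall cell-population growth by 50% relative to untreated cells.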

HCT-15 = experiment: Cytotoxicity against human HCT15 colon cancer cell line; assay type: functional, cell-based; summary of the method: as §2
MCF7 = experiment: Cytotoxicity against human MCF7 breast cancer cell line; assay type: functional, cell-based; summary of the method: as §2
PC-3 [3] = experiment: Antimigratory activity against human PC3 prostate cancer cell line at 100 nM after 22h; assay type: functional; details: PC-3, 22 h; summary of the method: as §1
Mus musculus = experiment: Toxicity in mice at 160 mg/kg, ip 28 days post dose; assay type: organism-based; design: dose 160 mg/kg, route intraperitoneal; details: in vivo, 672 h
Summary of the method: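 Healthy, non-tumor-grafted mice received a single acute ip dose of 160 mg/kg. Body weight and survival were recorded over at least 28 days after dosing to detect toxic effects.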

U373 MG [4] = experiment: Antimigratory activity against human U373 glioblastoma cell line at 100nM after 22h; assay type: functional, U-373MG ATCC; summary of the method: as §1
A549 [5] = experiment: Antimigratory activity against human A549 NSCLC cell line at 100 nM after 12h; assay type: functional; details: A549, 12 h; summary of the method: as §1
U373 MG [6] = experiment: Antimigratory activity against human U373 glioblastoma cell line at 100 nM after 12h; assay type: functional, U-373MG ATCC; summary of the method: as §1
A549 [7] = experiment: Cytotoxicity against human A549 NSCLC cell line; assay type: functional, cell-based; summary of the method: as §2
Hs 683 = experiment: Cytotoxicity against human Hs683 cancer cell line; assay type: functional, cell-based; summary of the method: as §2
U373 MG [8] = experiment: Cytotoxicity against human U373 glioblastoma cell line; assay type: functional, cell-based, U-373MG ATCC; summary of the method: as §2
A549 [9] = experiment: Antimigratory activity against human A549 NSCLC cell line at 100 nM after 22h; assay type: functional; details: A549, 22 h; summary of the method: as §1

Row | SMILES | inhibition at 0.1 µM (PC-3 [1]) [%] | IC50 (PC-3 [2]) [µM] | IC50 (HCT-15) [µM] | IC50 (MCF7) [µM] | inhibition at 0.1 µM (PC-3 [3]) [%] | Activity (Mus musculus) | inhibition at 0.1 µM (U373 MG [4]) [%] | inhibition at 0.1 µM (A549 [5]) [%] | inhibition at 0.1 µM (U373 MG [6]) [%] | IC50 (A549 [7]) [µM] | IC50 (Hs 683) [µM] | IC50 (U373 MG [8]) [µM] | inhibition at 0.1 µM (A549 [9]) [%]
1 | COc1ccc(OC)c([C@@H]2C[C@H]3[C@@H]4CC=C5C[C@@H](O[C@@H]6O[C@H](CO)[C@@H](O[C@@H]7O[C@H](CO)[C@@H](O)[C@H](O)[C@H]7O)[C@H](O)[C@H]6O)CC[C@]5(C)[C@H]4CC[C@]3(C)[C@H]2[C@H](C)O[C@@H]2O[C@H](CO)[C@@H](O[C@@H]3O[C@H](CO)[C@@H](O)[C@H](O)[C@H]3O)[C@H](O)[C@H]2O)c1 | 9 | > 10 | > 10 | > 10 | -17 | Non-toxic | 4 | 4 | -8 | > 10 | > 10 | > 10 | 3
2 | COc1ccc(OC)c([C@@H]2C[C@H]3[C@@H]4CC=C5C[C@@H](O[C@H]6O[C@H](CO)[C@@H](O[C@@H]7O[C@H](CO)[C@H](O)[C@H](O)[C@H]7O)[C@H](O)[C@H]6O)CC[C@]5(C)[C@H]4CC[C@]3(C)[C@H]2[C@H](C)O[C@H]2O[C@H](CO)[C@@H](O[C@@H]3O[C@H](CO)[C@H](O)[C@H](O)[C@H]3O)[C@H](O)[C@H]2O)c1 | 14 | > 10 | > 10 | > 10 | 15 | Non-toxic | -13 | -26 | -12 | > 10 | > 10 | > 10 | -12
3 | COc1ccc(OC)c([C@@H]2C[C@H]3[C@@H]4CC=C5C[C@@H](O[C@H]6O[C@H](CO)[C@@H](O[C@@H]7O[C@H](CO)[C@H](O)[C@H](O)[C@H]7O)[C@H](O)[C@H]6O)CC[C@]5(C)[C@H]4CC[C@]3(C)[C@H]2C(C)=O)c1 | -51 | > 10 | > 10 | > 10 | -34 | Non-toxic | -31 | 8 | -29 | > 10 | > 10 | > 10 | -5
4 | COc1ccc(OC)c([C@@H]2C[C@H]3[C@@H]4CC=C5C[C@@H](O[C@@H]6O[C@H](CO[C@H]7O[C@H](CO)[C@@H](O)[C@H](O)[C@H]7O)[C@@H](O)[C@H](O)[C@H]6O)CC[C@]5(C)[C@H]4CC[C@]3(C)[C@H]2C(C)=O)c1 | -7 | > 10 | > 10 | > 10 | -9 | Non-toxic | -18 | -34 | -18 | > 10 | > 10 | > 10 | -40
5 | COc1ccc(OC)c([C@@H]2C[C@H]3[C@@H]4CC=C5C[C@@H](O[C@@H]6O[C@H](CO)[C@@H](O[C@@H]7O[C@H](CO)[C@@H](O)[C@H](O)[C@H]7O)[C@H](O)[C@H]6O)CC[C@]5(C)[C@H]4CC[C@]3(C)[C@H]2C(C)=O)c1 | 13 | > 10 | > 10 | > 10 | -7 | Non-toxic | -9 | -30 | 8 | > 10 | > 10 | > 10 | -34
6 | COc1ccc(OC)c([C@@H]2C[C@H]3[C@@H]4CC=C5C[C@@H](O[C@@H]6O[C@H](CO)[C@H](O)[C@H](O)[C@H]6O)CC[C@]5(C)[C@H]4CC[C@]3(C)[C@H]2C(C)=O)c1 | 7 | > 10 | > 10 | > 10 | -8 | Non-toxic | 1 | 2 | 8 | > 10 | > 10 | > 10 | 4
7 | COc1ccc(OC)c([C@@H]2C[C@H]3[C@@H]4CC=C5C[C@@H](O[C@@H]6O[C@H](CO[C@H]7O[C@H](CO)[C@@H](O)[C@H](O)[C@H]7O)[C@@H](O)[C@H](O)[C@H]6O)CC[C@]5(C)[C@H]4CC[C@]3(C)[C@H]2[C@H](C)O[C@@H]2O[C@H](CO[C@H]3O[C@H](CO)[C@@H](O)[C@H](O)[C@H]3O)[C@@H](O)[C@H](O)[C@H]2O)c1 | 8 | > 10 | > 10 | > 10 | 10 | Non-toxic | -9 | 9 | -14 | > 10 | > 10 | > 10 | 0
8 | COc1ccc(OC)c([C@@H]2C[C@H]3[C@@H]4CC=C5C[C@@H](O)CC[C@]5(C)[C@H]4CC[C@]3(C)[C@H]2[C@H](C)O)c1 | – | > 10 | > 10 | > 10 | – | Non-toxic | – | – | – | > 10 | > 10 | > 10 | –
9 | COc1ccc(OC)c([C@@H]2C[C@H]3[C@@H]4CC=C5C[C@@H](O[C@H]6O[C@H](CO[C@@H]7O[C@H](CO)[C@@H](O)[C@H](O)[C@H]7O)[C@@H](O)[C@H](O)[C@H]6O)CC[C@]5(C)[C@H]4CC[C@]3(C)[C@H]2C(C)=O)c1 | 11 | > 10 | > 10 | > 10 | -1 | Non-toxic | -1 | 0 | 0 | > 10 | > 10 | > 10 | -4
10 | COc1ccc(OC)c([C@@H]2C[C@H]3[C@@H]4CC=C5C[C@@H](O[C@H]6O[C@H](CO)[C@@H](O[C@H]7O[C@H](CO)[C@@H](O)[C@H](O)[C@H]7O)[C@H](O)[C@H]6O)CC[C@]5(C)[C@H]4CC[C@]3(C)[C@H]2C(C)=O)c1 | -5 | > 10 | > 10 | > 10 | -5 | Non-toxic | -8 | 10 | 2 | > 10 | > 10 | > 10 | 5
11 | COc1ccc(OC)c([C@@H]2C[C@H]3[C@@H]4CC=C5C[C@@H](O[C@H]6O[C@@H](C)[C@@H](O)[C@@H](O)[C@@H]6O)CC[C@]5(C)[C@H]4CC[C@]3(C)[C@H]2C(C)=O)c1 | -23 | > 10 | > 10 | > 10 | -15 | Non-toxic | -38 | -8 | -25 | > 10 | > 10 | > 10 | -8
12 | COc1ccc(OC)c([C@@H]2C[C@H]3[C@@H]4CC=C5C[C@@H](O[C@H]6O[C@@H](C)[C@@H](O)[C@@H](O)[C@@H]6O)CC[C@]5(C)[C@H]4CC[C@]3(C)[C@H]2[C@H](C)O[C@H]2O[C@@H](C)[C@@H](O)[C@@H](O)[C@@H]2O)c1 | -41 | > 10 | > 10 | > 10 | -45 | Non-toxic | -4 | -6 | -4 | > 10 | > 10 | > 10 | -4
13 | COc1ccc(OC)c([C@@H]2C[C@H]3[C@@H]4CC=C5C[C@@H](O[C@@H]6O[C@H](CO)[C@@H](O)[C@H](O)[C@H]6NC(C)=O)CC[C@]5(C)[C@H]4CC[C@]3(C)[C@H]2C(C)=O)c1 | 11 | > 10 | > 10 | > 10 | 12 | Non-toxic | -3 | -39 | -17 | > 10 | > 10 | > 10 | -39
14 | COc1ccc(OC)c([C@@H]2C[C@H]3[C@@H]4CC=C5C[C@@H](O[C@@H]6O[C@H](CO)[C@@H](O)[C@H](O)[C@@H]6O)CC[C@]5(C)[C@H]4CC[C@]3(C)[C@H]2C(C)=O)c1 | 2 | > 10 | > 10 | > 10 | -1 | Non-toxic | -4 | 20 | 2 | > 10 | > 10 | > 10 | 1
